# Assay outcomes: PubChem BioAssay, Johns Hopkins Ion Channel Center
# The list is not random: actives were taken first. Their share in the collection is about 3.5%.
# RGS4 inh = inhibitors of human RGS4 | 310,000 compounds, 0.45% hits | B-score at 10 µM | P49798 | HEK293 M3R/RGS4 inducible, Fluo-4 calcium flux; hits give high values; triggered by carbachol at its EC20;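 active means B-score, a plate-corrected calcium signal, over three deviations above library mean, with baseline fluorescence within five deviations of library mean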;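 further: RGS4 expression induced by doxycycline in cells with stable M3 receptor; B-score is computed from the integrated fluorescence ratio over baseline after carbachol; higher B-score means a larger calcium signal and so more RGS4 inhibition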
# Target sequence (P49798 whole entry, looked up): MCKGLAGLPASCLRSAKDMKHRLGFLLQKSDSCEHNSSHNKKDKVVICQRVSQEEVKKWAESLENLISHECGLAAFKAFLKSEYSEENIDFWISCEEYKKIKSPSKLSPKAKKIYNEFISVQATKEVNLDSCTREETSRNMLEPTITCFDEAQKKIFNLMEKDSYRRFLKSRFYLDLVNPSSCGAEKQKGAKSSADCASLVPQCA
# MrgX1 PAM = human MrgX1 positive allosteric modulation, primary screen; Q96LB2; MrgX1-HEK293, Fluo-4 calcium flux, FDSS; hits give high values; B-score at 10 µM; 310,000 compounds, 0.63% hits;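 active means plate-corrected calcium response at least 3 library SD above typical, normal starting fluorescence, not activating the receptor alone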;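 further: compound read alongside a low EC10 to EC30 dose of BAM8-22 agonist; peak minus trough fluorescence over baseline measured at the second addition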
# Target sequence (Q96LB2 whole entry, looked up): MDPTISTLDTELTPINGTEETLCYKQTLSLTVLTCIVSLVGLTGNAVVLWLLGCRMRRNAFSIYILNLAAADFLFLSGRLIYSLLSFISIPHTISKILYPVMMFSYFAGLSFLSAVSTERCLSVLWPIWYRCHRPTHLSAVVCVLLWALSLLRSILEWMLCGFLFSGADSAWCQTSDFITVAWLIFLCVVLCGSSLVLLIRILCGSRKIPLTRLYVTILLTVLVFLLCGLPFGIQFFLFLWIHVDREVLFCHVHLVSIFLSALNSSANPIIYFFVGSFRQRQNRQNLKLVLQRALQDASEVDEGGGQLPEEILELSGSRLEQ
# RGS4 act = RGS4 potentiation or activation; HEK293 M3R/inducible RGS4, carbachol calcium flux Fluo4; hits give low values; B-score at 10 µM; 310,000 compounds, 0.92% hits;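 active means B-score of the integrated calcium signal more than 4 SD below the library mean, with starting fluorescence not abnormally high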;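 further: negative B-score means reduced calcium response which marks RGS4 activation or potentiation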
#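 Material: M3R-expressing HEK293 line, RGS4 induced by doxycycline | Schedule: Overnight RGS4 induction, 30 min dye load 37 °C, 20 min compound RT | Measured by: Fluo4 fluorescence kinetic imaging of calcium | Read-out: Integrated calcium ratio converted to B score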
# MrgX1 ag = agonists of human MrgX1 receptor | Q96LB2 | MrgX1-HEK293 cells, Fluo-4 calcium fluorescence, agonist mode; hits give high values | B-score at 10 µM | 310,000 compounds, 0.44% hits | AID 588627;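 active means calcium response B-score plate-corrected fluorescence ratio at least 3 library SD, with starting fluorescence B-score inside 5 SD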
#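 Material: HEK293 cells stably expressing human MrgX1 receptor | Quantity: 15,000 cells per well | Times: Cells plated overnight, dye loaded 0.5 h 37 °C, 0.5 h room temperature | Measured by: Kinetic Fluo-4 NW fluorescence of intracellular calcium | Control set: Positive and negative controls per plate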
# MrgX1 antag = human MrgX1 receptor antagonism, primary screen; Q96LB2; MRGX1-HEK293 calcium flux, Fluo-4, BAM8-22 antagonism; hits give low values; B-score at 10 µM; 310,000 compounds, 1.3% hits;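 active means calcium-response B-score plate-corrected more than 3 library SD below zero, starting fluorescence within 5 deviations, no agonist response on first addition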;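 further: peak minus trough fluorescence over baseline after final BAM8-22 challenge near maximal dose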
# An asterisk follows results filed as active; i = inactive; . = no result shown.
SMILES,RGS4 inh,MrgX1 PAM,RGS4 act,MrgX1 ag,MrgX1 antag
O=C(NCCCN1CCN(Cc2ccccc2)CC1)c1nnc(Cc2c(F)cccc2Cl)o1,i,i,i,i,-4.67*
Cc1nc2nc(-c3cccs3)cn2nc1C,i,i,-7.03*,i,i
COc1ccc(CCN(Cc2cccs2)S(=O)(=O)c2ccc(S(=O)(=O)N(C)C3CCCCC3)cc2)cc1OC,i,i,i,i,i
Oc1ccccc1-c1cc(C(F)(F)C(F)F)[nH]n1,i,i,i,i,i
CC(C)(C)c1ccc(C(=O)NNc2ncccc2-n2cccc2)cc1,i,i,i,i,i
O=c1c2ccccc2nc(SCc2ccccc2Cl)n1Cc1ccccc1,i,i,i,i,-6.84*
Cc1ccc(C)c(S(=O)(=O)N2CCN(C(=O)C3CCN(c4ncnc5sc(C)c(C)c45)CC3)CC2)c1,i,i,i,i,i
N#C/C(=C\c1ccc(O)c(O)c1)C(=O)NCCCc1ccccc1,i,6.74*,i,i,i
Cc1n[nH]c(C)c1N=Nc1cc(Cl)ccc1Cl,i,i,i,i,-5.36*
Oc1ccccc1N1CCN(c2ncnc3scc(-c4ccccc4)c23)CC1,i,i,-7.36*,i,i
O=C(c1ccc2c(c1)OCO2)N(c1ccc(Br)cc1)C1C=CS(=O)(=O)C1 (configuration not stated),i,i,i,i,i
Cc1ccc(S(=O)(=O)Oc2ccc(/C=C3\C(=N)N4N=C(S(C)(=O)=O)SC4=NC3=O)cc2)cc1,i,i,i,i,i
CCOC(=O)N1CCN(C(=O)NC2CCCCC2)CC1,i,i,i,i,i
O=S(=O)(c1cccs1)N1CCN(c2ccccc2)CC1,i,i,i,i,i
c1ccc(CC2CCN(c3ncnc4sccc34)CC2)cc1,i,.,i,.,.
Cc1noc(NS(=O)(=O)c2ccc(N/C=C/C(=O)c3ccc4c(c3)OCO4)cc2)c1C,i,i,i,i,i
C#CCOc1ccccc1/C=N/NC(=O)c1ccccc1OCc1ccccc1,i,i,i,i,i
C#CCNC(=O)C1=C[C@H](c2coc3ccccc3c2=O)[C@@H](CCCO)[C@H](OCC)O1,i,i,i,i,i
CCN1C(=O)CSC1=NC12CC3CC(CC(C3)C1)C2,i,i,i,i,i
CC(C)(C)c1ccc(C(=O)NC(=S)NNC(=O)COc2ccccc2)cc1,i,i,-7.46*,45.2*,i
CN(C)N=Nc1nc2c(c(=O)n(C)c(=O)n2C)n1CC1CO1 (configuration not stated),i,i,i,i,i
COc1ccnc(Oc2ccccc2)c1C(=O)N/C=N/OCc1ccccc1F,i,i,i,i,-5.57*
Cc1cc(N2CCC(C)CC2)n2ncc(-c3ccccc3)c2n1,i,i,-7.34*,i,i
CCCCCCCCCCCCCCCC[N+](C)(C)CCN(Cc1ccc(OC)cc1)c1ncccn1,.,i,.,55.8*,i
C#CCNC(=O)C1=C[C@@H](c2ccc(C#C)cc2)[C@H](CCCO)[C@@H](OCC)O1,i,i,i,i,-8.35*
SMILES,RGS4 inh,MrgX1 PAM,RGS4 act,MrgX1 ag,MrgX1 antag
Cc1cc2ncn(C(=O)c3c(-c4ccccc4)noc3C)c2cc1C,i,i,i,i,i
O=C(c1ccccc1[N+](=O)[O-])N1N=C(c2ccccc2)CC1(O)C(F)(F)F (configuration not stated),i,i,-9.28*,i,i
O=C1COc2ccc(C(=O)/C=C/c3ccccc3)cc2N1,i,i,i,32.8*,i
COc1ccc(OC)c2c(=O)cc(C(=O)O)[nH]c12,i,i,i,i,i
O=C(O)c1ccc(N=Nc2c(O)[nH]c3cc(Cl)ccc23)cc1,i,i,i,i,-5.97*
COc1ccccc1-c1cnn2c(NCCc3ccccc3)cc(C)nc12,i,i,-7.41*,i,i
Cc1nnc(SC(=O)N2c3ccccc3Sc3ccccc32)s1,i,i,-7.01*,i,i
CNC(=O)CSc1nnc(-c2ccncc2)n1Cc1ccccc1,i,i,i,i,i
O=C(Cc1ccc(S(=O)(=O)N2CCOCC2)s1)N1CCN(S(=O)(=O)c2cccc(Cl)c2)CC1,i,i,i,i,i
Cc1c(NC(=O)CSc2ncccn2)c(=O)n(-c2ccccc2)n1C,i,i,i,i,i
CCOc1ccc(Br)cc1S(=O)(=O)Nc1cccc(S(=O)(=O)N(C)c2ccccc2)c1,i,i,i,i,i
COc1ccc2c(c1)C(c1ccc(C)o1)=NNC(c1ccccc1)=N2,i,i,i,i,-8.37*
CCC(C)[C@H](NC(=O)c1cc2cc(Cl)ccc2n1C)C(=O)N1CCC[C@H]1C(=O)O (some centres not stated),i,i,i,i,i
COc1cc(-c2noc(C)c2/C=C/c2ccc(C(=O)O)cc2)cc(OC)c1OC,i,i,i,i,i
COCCCNc1oc(COc2ccc(Cl)cc2Cl)nc1C#N,i,i,i,i,i
CCCCCNC(=O)C1CC=CCC1C(=O)O (configuration not stated),i,i,i,i,i
CCOC(=O)c1cc2c(=O)n3ccccc3nc2n(Cc2ccco2)c1=NC(=O)c1cccc(OC)c1,i,i,-7.43*,i,-5.8*
NC1=NC(=O)/C(=C/c2ccc(-c3ccc(S(N)(=O)=O)cc3)o2)S1,i,i,i,i,-4.7*
CCn1c(Cl)c(C=O)s/c1=N\S(=O)(=O)c1ccccc1,i,i,i,30.9*,i
Cc1ccc(S(=O)(=O)NCC(=O)N/N=C/c2ccccc2O)cc1,i,i,i,i,-5.36*
COc1cc2[nH]c(C(=O)N3CCN(c4ccccc4F)CC3)cc2c(OC)c1OC,i,i,i,i,i
CCOc1ccc(C(=O)Nc2ccc(NC(=O)c3cccs3)cc2)cc1[N+](=O)[O-],i,i,i,i,-7.26*
CCOc1ccccc1CN1CCCC(C(=O)Nc2cccc(-n3cccn3)c2)C1 (configuration not stated),i,i,-7.01*,i,i
